The source of these data is ChEMBL document CHEMBL1145015, “Structure-activity relationships of 1,2,4-benzotriazine 1,4-dioxides as hypoxia-selective analogues of tirapazamine” (J Med Chem, 2003).

Series [1] can be described thus: Concentration required to reduce plating efficiency to 10 percent of controls, under hypoxic conditions in mouse SCCVII tumor cells. The series is classed as functional, SCC-7. The method, boiled down: (§1)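 SCCVII cells plated in glass dishes (2×10^5 to 1×10^6 per dish) 1–2 days ahead. Drug freshly dissolved, given in complete medium for 1 h at 37 °C with shaking. Hypoxia (<200 ppm O2) by repeated evacuation/flushing with 95% N2 + 5% CO2; aerobic controls flushed with 95% air + 5% CO2. Cells washed, trypsinized, replated. Crystal violet stain after 10–14 days, >50-cell colonies scored. C10 is the concentration giving 10% of control plating efficiency.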

Series [2] in a line: Concentration required to reduce plating efficiency to 10 percent of controls, under aerobic conditions in mouse SCCVII tumor cells. The series is classed as functional, SCC-7. An outline of the steps: as §1
The test system of series [3] is HT-29. Nature of the series: Inhibitory concentration against human adenocarcinoma HT-29 cell line under hypoxic condition. The series is classed as functional, cell-based. The method, boiled down:
(§2)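 SRB proliferation assay in 96-well plates. SCCVII (200 cells) or HT-29 (1000 cells) seeded in αMEM + 10% FCS with glucose (17 mM final) and 100 μM 2'-deoxycytidine, then attached for 3 h. Cells exposed for 4 h at 37 °C to 2-fold serial dilutions in triplicate, either oxic (20% O2, 5% CO2) or in an anaerobic chamber (<0.001% O2). After washing, cells grew for 5 (oxic) or 6 (anoxic) days before SRB staining. IC50 values are the mean of three independent experiments.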

Series [4] deals with SCC-7. Kind of series: Inhibitory concentration against murine SCCVII cell line under aerobic condition. The series is classed as functional, cell-based. The following applies: Mus musculus. An outline of the steps:
as §2

Series [5] can be described thus: Interexperimental difference between the hypoxic and aerobic cytotoxicity using human adenocarcinoma HT-29 cell line. Format: functional.
Series [6] concerns SCC-7. Kind of series: Inhibitory concentration against murine SCCVII cell line under hypoxic condition. Format: functional, cell-based. The following applies: Mus musculus. An outline of the steps:
as §2

The nature of series [7]: Intraexperimental difference between the hypoxic and aerobic cytotoxicity in mouse SCCVII tumor cells. Format: functional, SCC-7. The method, boiled down: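 Clonogenic SCCVII survival after 1 h drug exposure at 37 °C, either hypoxic (<200 ppm O2, 95% N2/5% CO2) or aerobic (95% air/5% CO2). Colonies of >50 cells counted after 10–14 days. HCR = aerobic C10 / hypoxic C10, with both values from the same experiment.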

Series [8] in a line: Interexperimental difference between the hypoxic and aerobic cytotoxicity using murine SCCVII cell line. Format: functional, SCC-7.
Series [9] relates to HT-29. Kind of series: Interexperimental ratio of hypoxic TPZ C10 to hypoxic BTO C10 using human adenocarcinoma HT-29 cell line. The series is classed as functional.
Series [10] in a line: Intraexperimental ratio of hypoxic TPZ C10 to hypoxic BTO C10 in mouse SCCVII tumor cells. The series is classed as functional, SCC-7. The method, boiled down: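 Computed within each experiment from the clonogenic SCCVII assay (1 h drug exposure, hypoxia <200 ppm O2 by gas evacuation/flushing, colony counting after 10–14 days). RHT = C10 of TPZ under hypoxia divided by C10 of the analogue under hypoxia.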

Series [11] has as its system SCC-7. Nature of the series: Interexperimental ratio of hypoxic TPZ C10 to hypoxic BTO C10 using murine SCCVII cell line. Format: functional, Mus musculus.
The subject of series [12] is HT-29. Nature of the series: Inhibitory concentration against human adenocarcinoma HT-29 cell line under aerobic condition. Format: functional, cell-based. The method, boiled down:
as §2

A short description of series [13]: Partition coefficient (logP). The series is classed as physicochemical. The note with it: octanol/water. The method, boiled down: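 Octanol/water partition at pH 7.4, measured by low-volume shake flask. Drug in both the octanol and buffer phases quantified by HPLC.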

Where only a bound is given, the exact number is not on record here.

The term IC50 denotes the concentration at which inhibition is half-maximal. A low value points to inhibition by little substance. On to `COc1cccc2c1[n+]([O-])nc(N)[n+]2[O-]`, for which the figures for the C10 in series [1] and in series [2] were 25.4 µM and over 135 µM, respectively. Moreover, the IC50 in the series on HT-29 [3] amounted to 28.8 µM; in the series on SCC-7 [4] it was 288 µM; with SCC-7 [6], 13.5 µM; in the series with HT-29 [12], 624 µM. Besides, the HCR in [5] is 21.9; in [7], over 5.3; in series [8], 25.7. Moreover, the RHT with HT-29 [9] came out at 0.2; in [10], 0.4; with SCC-7 [11], 0.2.
Consider `Nc1n[n+]([O-])c2cc([N+](=O)[O-])ccc2[n+]1[O-]`, for which the C10 in [1] stood at 5.37 µM; in [2], 36.3 µM. Besides, the IC50 in the series with HT-29 [3] is 0.79 µM; in the series on SCC-7 [4], 2.8 µM; with SCC-7 [6], 0.7 µM; in the series on HT-29 [12], 14.1 µM. For the same molecule, the HCR came to 14.8 in series [5], 6.8 in series [7] and 4.1 in series [8]. In addition, the RHT in the series with HT-29 [9] was determined as 6.7; in [10] it was 1.9; in the series on SCC-7 [11], 3.4.
The logP is the decadic logarithm of the partition coefficient of the neutral form, usually between octanol and water. Higher therefore signals higher lipophilicity. For `CS(=O)(=O)c1cccc2c1[n+]([O-])nc(N)[n+]2[O-]`, the C10 was 50.8 µM in series [1] and 338 µM in series [2]. The IC50 with HT-29 [3] amounted to 15.1 µM; with SCC-7 [4], 15.5 µM; with SCC-7 [6], 9.7 µM; in the series with HT-29 [12], 69.8 µM. Moreover, the figures for the HCR in series [5], in series [7] and in series [8] were 4.5, 6.7 and 1.6, respectively. The logP in [13] was -1.38. Also, the RHT in the series on HT-29 [9] worked out at 0.4; in series [10], 0.2; in the series on SCC-7 [11] it was 0.2.
As for `Nc1n[n+]([O-])c2cc(C(F)(F)F)ccc2[n+]1[O-]`, the C10 in [1] worked out at 9.14 µM; in series [2], 305 µM. In addition, the IC50 was determined as 2.1 µM in the series on HT-29 [3], 23.9 µM with SCC-7 [4], 0.92 µM with SCC-7 [6] and 79.1 µM in the series with HT-29 [12]. The HCR came out at 35.7 in series [5], 33.3 in series [7] and 27.7 in [8]. This molecule also returned a logP in series [13] of 0.81. The RHT in the series on HT-29 [9] is 2.5; in series [10] it was 1.1; in the series on SCC-7 [11], 2.6.
`Nc1n[n+]([O-])c2c(F)cccc2[n+]1[O-]`: the C10 amounted to 10.2 µM in series [1] and 132 µM in series [2]. The IC50 in the series with HT-29 [3] worked out at 2.1 µM; in the series on SCC-7 [4], 23.7 µM; in the series with SCC-7 [6] it was 1.2 µM; with HT-29 [12], 8.7 µM. The HCR in [5] is reported as 4.1; in series [7], 13; in [8], 13.9. Moreover, the figures for the RHT (in the series on HT-29 [9]; in series [10]; in the series with SCC-7 [11]) were 2.5, 1 and 1.9, respectively.
With `Nc1n[n+]([O-])c2ccccc2[n+]1[O-]` [TIRAPAZAMINE], the C10 in [1] is 10.2 µM; in series [2], 2644 µM. For the same molecule, the IC50 in the series on HT-29 [3] was 5.3 µM; in the series on SCC-7 [4], 71.7 µM; with SCC-7 [6], 2.4 µM; in the series with HT-29 [12], 196 µM. Moreover, the HCR in series [5] was found to be 37; in series [7] it was 258; in series [8], 32.9. Moreover, the log partition coefficient (logP) in [13] is -0.34. The RHT (with HT-29 [9]; in series [10]; in the series with SCC-7 [11]) was 1 throughout.
